Assay results published in ChEMBL document CHEMBL5036335, “Functional Characterization of the Nemertide α Family of Peptide Toxins” (J Nat Prod, 2021).

How the values were obtained:
[1] = Toxicity in Artemia salina assessed as mortality incubated for 24 hrs in dark by microwell assay; format: organism-based
Method in brief: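 Nauplii hatched from cysts in aerated artificial seawater (33 g/L), harvested at 24 h, RT. Peptide at 0.003–300 μM in water, in duplicate wells with water control, plus 10–15 nauplii in salt water. Dead and immobilized nauplii counted under a microscope, then the rest killed with MeOH and all counted. % dead or immobilized per well; EC50 by nonlinear regression.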

[2] = biological target: Sodium channel protein type 1 subunit alpha (Homo sapiens, UniProt P35498); experiment: Modulator activity at human Nav1.1 expressed in Xenopus laevis oocytes assessed as elicitation in sodium current measured after 1 to 4 days by two-electrode voltage clamp assay; format: cell-based, Oocyte
Method in brief: (§1)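 Channel cRNA, with auxiliary subunits rβ1, hβ1 or TipE, transcribed from linearized plasmids; 50 nL of 1 ng/nL injected into stage V–VI X. laevis oocytes, kept in 96 mM NaCl, 2 mM KCl, 1.8 mM CaCl2, 2 mM MgCl2, 5 mM HEPES pH 7.4 with gentamycin. Two-electrode voltage clamp at 18–22 °C in same bath solution; 3 M KCl electrodes of 0.8–1.5 MΩ; currents filtered at 1 kHz, sampled at 20 kHz. EC50 from Hill equation fit.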

[3] = biological target: Sodium channel protein type 2 subunit alpha (Rattus norvegicus, UniProt P04775); experiment: Modulator activity at rat Nav1.2 expressed in Xenopus laevis oocytes assessed as elicitation in sodium current measured after 1 to 4 days by two-electrode voltage clamp assay; format: cell-based, Oocyte; method in brief: as §1
[4] = biological target: Sodium channel protein type 3 subunit alpha (Rattus norvegicus, UniProt P08104); experiment: Modulator activity at rat Nav1.3 expressed in Xenopus laevis oocytes assessed as elicitation in sodium current measured after 1 to 4 days by two-electrode voltage clamp assay; format: cell-based, Oocyte; method in brief: as §1
[5] = biological target: Sodium channel protein type 4 subunit alpha (Rattus norvegicus, UniProt P15390); experiment: Modulator activity at rat Nav1.4 expressed in Xenopus laevis oocytes assessed as elicitation in sodium current measured after 1 to 4 days by two-electrode voltage clamp assay; format: cell-based, Oocyte; method in brief: as §1
[6] = biological target: Sodium channel protein type 5 subunit alpha (Homo sapiens, UniProt Q14524); experiment: Modulator activity at human Nav1.5 expressed in Xenopus laevis oocytes assessed as elicitation in sodium current measured after 1 to 4 days by two-electrode voltage clamp assay; format: cell-based, Oocyte; method in brief: as §1
Sodium channel protein type 5 subunit alpha, sequence (Q14524 whole entry): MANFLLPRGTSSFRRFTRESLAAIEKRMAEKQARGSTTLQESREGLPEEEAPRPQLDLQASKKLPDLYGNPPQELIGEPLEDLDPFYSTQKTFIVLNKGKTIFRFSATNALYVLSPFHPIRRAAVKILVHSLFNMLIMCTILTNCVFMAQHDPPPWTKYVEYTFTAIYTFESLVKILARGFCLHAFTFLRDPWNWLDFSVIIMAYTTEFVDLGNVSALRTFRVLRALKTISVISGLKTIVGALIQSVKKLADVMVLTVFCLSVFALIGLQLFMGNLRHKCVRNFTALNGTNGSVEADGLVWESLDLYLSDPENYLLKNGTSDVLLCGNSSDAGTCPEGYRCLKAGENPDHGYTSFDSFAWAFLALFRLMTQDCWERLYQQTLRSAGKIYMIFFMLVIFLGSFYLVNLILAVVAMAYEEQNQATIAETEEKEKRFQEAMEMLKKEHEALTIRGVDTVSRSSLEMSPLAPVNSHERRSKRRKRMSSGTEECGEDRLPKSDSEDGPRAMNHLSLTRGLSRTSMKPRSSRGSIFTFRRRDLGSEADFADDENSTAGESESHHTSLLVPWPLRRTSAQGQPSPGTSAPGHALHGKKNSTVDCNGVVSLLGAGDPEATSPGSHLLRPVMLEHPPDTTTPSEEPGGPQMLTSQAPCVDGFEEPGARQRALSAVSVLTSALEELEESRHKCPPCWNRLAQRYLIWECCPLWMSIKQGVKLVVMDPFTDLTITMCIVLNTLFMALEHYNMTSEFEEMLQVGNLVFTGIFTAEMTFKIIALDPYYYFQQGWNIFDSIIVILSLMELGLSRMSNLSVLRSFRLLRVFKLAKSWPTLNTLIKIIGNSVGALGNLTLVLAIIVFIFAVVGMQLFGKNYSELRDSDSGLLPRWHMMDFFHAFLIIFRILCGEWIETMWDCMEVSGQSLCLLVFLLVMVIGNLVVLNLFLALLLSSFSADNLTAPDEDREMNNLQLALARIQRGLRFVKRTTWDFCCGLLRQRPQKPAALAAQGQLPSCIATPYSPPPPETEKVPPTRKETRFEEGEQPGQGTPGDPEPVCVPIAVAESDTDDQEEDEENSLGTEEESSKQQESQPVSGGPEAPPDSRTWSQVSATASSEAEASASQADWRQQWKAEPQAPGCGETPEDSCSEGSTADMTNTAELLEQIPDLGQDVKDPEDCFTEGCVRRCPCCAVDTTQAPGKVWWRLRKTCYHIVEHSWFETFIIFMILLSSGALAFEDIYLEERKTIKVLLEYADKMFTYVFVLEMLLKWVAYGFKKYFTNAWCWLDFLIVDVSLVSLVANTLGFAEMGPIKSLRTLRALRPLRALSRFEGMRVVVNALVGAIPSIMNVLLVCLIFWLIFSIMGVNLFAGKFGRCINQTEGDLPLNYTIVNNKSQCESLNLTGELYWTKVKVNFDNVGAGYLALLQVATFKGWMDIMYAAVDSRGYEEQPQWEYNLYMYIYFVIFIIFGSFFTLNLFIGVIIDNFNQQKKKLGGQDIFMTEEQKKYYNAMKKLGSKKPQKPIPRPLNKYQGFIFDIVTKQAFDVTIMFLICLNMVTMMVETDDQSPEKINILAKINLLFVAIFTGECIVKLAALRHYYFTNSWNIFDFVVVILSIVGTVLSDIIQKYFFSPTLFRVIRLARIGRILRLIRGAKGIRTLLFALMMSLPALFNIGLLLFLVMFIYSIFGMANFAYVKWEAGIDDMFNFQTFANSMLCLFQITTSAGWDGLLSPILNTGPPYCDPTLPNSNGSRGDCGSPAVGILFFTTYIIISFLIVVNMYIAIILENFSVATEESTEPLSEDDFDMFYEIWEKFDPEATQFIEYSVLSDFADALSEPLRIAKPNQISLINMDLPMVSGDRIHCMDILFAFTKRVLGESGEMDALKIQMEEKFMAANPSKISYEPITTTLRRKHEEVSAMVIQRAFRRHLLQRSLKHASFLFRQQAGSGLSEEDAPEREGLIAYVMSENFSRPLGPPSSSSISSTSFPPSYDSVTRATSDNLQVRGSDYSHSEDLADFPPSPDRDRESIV

[7] = biological target: Sodium channel protein type 8 subunit alpha (Mus musculus, UniProt Q9WTU3); experiment: Modulator activity at mouse Nav1.6 expressed in Xenopus laevis oocytes assessed as elicitation in sodium current measured after 1 to 4 days by two-electrode voltage clamp assay; format: cell-based, Oocyte; method in brief: as §1
[8] = biological target: Sodium channel protein type 9 subunit alpha (Homo sapiens, UniProt Q15858); experiment: Modulator activity at human Nav1.7 expressed in Xenopus laevis oocytes assessed as elicitation in sodium current measured after 1 to 4 days by two-electrode voltage clamp assay; format: cell-based, Oocyte; method in brief: as §1
[9] = biological target: Sodium channel protein type 10 subunit alpha (Rattus norvegicus, UniProt Q62968); experiment: Modulator activity at rat Nav1.8 expressed in Xenopus laevis oocytes assessed as elicitation in sodium current measured after 1 to 4 days by two-electrode voltage clamp assay; format: cell-based; details: oocyte
Sodium channel protein type 10 subunit alpha, sequence (Q62968 whole entry): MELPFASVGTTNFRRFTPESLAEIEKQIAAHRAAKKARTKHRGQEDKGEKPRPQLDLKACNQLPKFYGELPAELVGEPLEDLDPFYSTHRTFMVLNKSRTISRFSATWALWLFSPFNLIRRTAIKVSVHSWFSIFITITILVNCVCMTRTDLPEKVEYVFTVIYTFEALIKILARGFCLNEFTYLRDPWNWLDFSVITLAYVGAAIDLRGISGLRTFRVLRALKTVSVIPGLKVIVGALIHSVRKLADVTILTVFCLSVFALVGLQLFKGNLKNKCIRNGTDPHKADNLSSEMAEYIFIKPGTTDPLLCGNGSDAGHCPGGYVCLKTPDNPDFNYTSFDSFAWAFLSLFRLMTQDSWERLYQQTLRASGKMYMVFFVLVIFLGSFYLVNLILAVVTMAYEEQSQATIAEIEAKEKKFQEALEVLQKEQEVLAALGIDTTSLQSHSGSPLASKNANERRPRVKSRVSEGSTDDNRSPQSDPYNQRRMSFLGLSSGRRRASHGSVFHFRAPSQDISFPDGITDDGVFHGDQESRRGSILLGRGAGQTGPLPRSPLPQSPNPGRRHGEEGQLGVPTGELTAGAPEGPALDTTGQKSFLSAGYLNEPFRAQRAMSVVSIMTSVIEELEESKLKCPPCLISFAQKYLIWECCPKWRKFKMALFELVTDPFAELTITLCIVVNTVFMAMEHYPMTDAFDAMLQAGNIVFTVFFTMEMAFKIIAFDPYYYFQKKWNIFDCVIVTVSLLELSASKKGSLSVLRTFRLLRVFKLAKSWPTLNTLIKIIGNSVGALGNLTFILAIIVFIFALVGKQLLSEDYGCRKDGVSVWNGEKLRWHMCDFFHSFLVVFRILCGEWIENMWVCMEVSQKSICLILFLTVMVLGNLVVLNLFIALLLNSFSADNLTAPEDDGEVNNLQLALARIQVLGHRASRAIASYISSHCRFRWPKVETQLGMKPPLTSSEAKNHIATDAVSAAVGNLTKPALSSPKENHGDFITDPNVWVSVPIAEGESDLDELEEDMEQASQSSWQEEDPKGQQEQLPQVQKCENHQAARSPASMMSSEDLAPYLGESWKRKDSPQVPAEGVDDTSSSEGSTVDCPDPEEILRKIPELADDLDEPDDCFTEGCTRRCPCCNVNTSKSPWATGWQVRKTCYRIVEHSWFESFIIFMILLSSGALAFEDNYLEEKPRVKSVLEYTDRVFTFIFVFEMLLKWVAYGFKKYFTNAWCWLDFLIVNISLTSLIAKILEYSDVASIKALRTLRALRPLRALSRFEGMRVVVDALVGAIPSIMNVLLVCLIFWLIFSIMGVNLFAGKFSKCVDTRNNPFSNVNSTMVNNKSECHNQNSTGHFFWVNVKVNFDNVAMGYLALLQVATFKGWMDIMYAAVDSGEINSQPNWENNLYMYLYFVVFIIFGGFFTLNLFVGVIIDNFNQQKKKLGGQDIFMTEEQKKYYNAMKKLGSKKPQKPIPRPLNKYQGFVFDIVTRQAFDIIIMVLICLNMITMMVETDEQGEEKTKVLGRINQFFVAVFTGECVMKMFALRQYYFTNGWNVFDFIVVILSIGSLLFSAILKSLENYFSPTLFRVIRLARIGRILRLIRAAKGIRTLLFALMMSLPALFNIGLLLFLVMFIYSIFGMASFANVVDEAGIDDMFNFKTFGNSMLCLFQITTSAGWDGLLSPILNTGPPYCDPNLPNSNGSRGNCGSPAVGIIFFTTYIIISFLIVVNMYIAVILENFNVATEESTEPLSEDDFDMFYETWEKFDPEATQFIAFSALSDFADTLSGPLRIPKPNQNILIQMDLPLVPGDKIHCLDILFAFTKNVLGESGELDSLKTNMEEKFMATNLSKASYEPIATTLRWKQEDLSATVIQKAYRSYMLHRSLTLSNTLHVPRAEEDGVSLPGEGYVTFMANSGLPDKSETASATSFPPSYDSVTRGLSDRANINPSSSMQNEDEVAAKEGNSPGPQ
Method in brief: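 Channel cRNA transcribed from linearized plasmid; 50 nL at 1 ng/nL injected into stage V–VI oocytes. Oocytes held in 96 mM NaCl, 2 mM KCl, 1.8 mM CaCl2, 2 mM MgCl2, 5 mM HEPES pH 7.4 with gentamycin. TEVC at 18–22 °C in the same solution, electrodes 3 M KCl, 0.8–1.5 MΩ. Currents filtered 1 kHz, sampled 20 kHz. EC50 from Hill equation fit.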

[10] = Modulator activity at german cockroach Nav1 expressed in Xenopus laevis oocytes assessed as elicitation in sodium current measured after 1 to 4 days by two-electrode voltage clamp assay; format: cell-based; details: Blattella germanica, Oocyte; method in brief: as §1

Structure (SMILES)	EC50 at 24 h [1] [nM]	EC50 [2] [nM]	EC50 [3] [nM]	EC50 [4] [nM]	EC50 [5] [nM]	EC50 [6] [nM]	EC50 [7] [nM]	EC50 [8] [nM]	EC50 [9]	EC50 [10] [nM]	EC50 ([2]; oocyte) [nM]	EC50 ([3]; oocyte) [nM]	EC50 ([4]; oocyte) [nM]	EC50 ([5]; oocyte) [nM]	EC50 ([6]; oocyte) [nM]	EC50 ([7]; oocyte) [nM]	EC50 ([8]; oocyte) [nM]
CC[C@H](C)[C@@H]1NC(=O)[C@@H](NC(=O)CN)CSSC[C@@H]2NC(=O)[C@@H]3CSSC[C@@H](C(=O)N[C@@H](CC(N)=O)C(=O)N4C[C@@H](O)C[C@H]4C(=O)N4C[C@@H](O)C[C@H]4C(=O)N[C@@H](CC(N)=O)C(=O)N[C@@H](CCC(N)=O)C(=O)O)NC(=O)[C@H](CCCCN)NC(=O)[C@H](Cc4ccccc4)NC(=O)[C@H](CC(N)=O)NC(=O)[C@H](Cc4c[nH]c5ccccc45)NC(=O)CNC(=O)[C@H](CSSC[C@H](NC(=O)[C@H](Cc4ccccc4)NC(=O)[C@H](CO)NC(=O)CNC(=O)[C@H]([C@@H](C)O)NC(=O)[C@H](CO)NC1=O)C(=O)N[C@@H]([C@@H](C)O)C(=O)N[C@@H](CC(C)C)C(=O)N[C@@H](CO)C(=O)N[C@@H](CCCCN)C(=O)NCC(=O)N3)NC(=O)[C@H](CC(N)=O)NC(=O)[C@H](CCCCN)NC(=O)[C@H]([C@@H](C)O)NC2=O	400	92	134	12.9	14.6	27.8	124	80.5	Not Active	11.1							
CC[C@H](C)[C@@H]1NC(=O)[C@@H](NC(=O)CN)CSSC[C@@H]2NC(=O)[C@@H]3CSSC[C@@H](C(=O)N[C@@H](CC(N)=O)C(=O)N4C[C@@H](O)C[C@H]4C(=O)N4C[C@@H](O)C[C@H]4C(=O)N[C@@H](CC(N)=O)C(=O)N[C@@H](CCC(N)=O)C(=O)O)NC(=O)[C@H](Cc4cnc[nH]4)NC(=O)[C@H](Cc4ccccc4)NC(=O)[C@H](CC(N)=O)NC(=O)[C@H](Cc4c[nH]c5ccccc45)NC(=O)CNC(=O)[C@H](CSSC[C@H](NC(=O)[C@H](Cc4ccccc4)NC(=O)[C@H](CO)NC(=O)CNC(=O)[C@H]([C@@H](C)O)NC(=O)[C@H](CCCCN)NC1=O)C(=O)N[C@@H]([C@@H](C)O)C(=O)N[C@@H](CC(C)C)C(=O)N[C@@H](CO)C(=O)N[C@@H](CCCCN)C(=O)NCC(=O)N3)NC(=O)[C@H](CC(N)=O)NC(=O)[C@H](CCCCN)NC(=O)[C@H]([C@@H](C)O)NC2=O	2800	7.9	24.3	106	46.4	215	36.3	97.2	Not Active	2.6							
CC[C@H](C)[C@@H]1NC(=O)[C@@H](NC(=O)CN)CSSC[C@@H]2NC(=O)[C@@H]3CSSC[C@@H](C(=O)N[C@@H](CC(N)=O)C(=O)N4C[C@@H](O)C[C@H]4C(=O)N4C[C@@H](O)C[C@H]4C(=O)N[C@@H](CC(N)=O)C(=O)N[C@@H](CCC(N)=O)C(=O)O)NC(=O)[C@H](CCCCN)NC(=O)[C@H](Cc4ccccc4)NC(=O)[C@H](CC(N)=O)NC(=O)[C@H](Cc4c[nH]c5ccccc45)NC(=O)CNC(=O)[C@H](CSSC[C@H](NC(=O)[C@H](C(C)C)NC(=O)[C@H](CO)NC(=O)CNC(=O)[C@H]([C@@H](C)O)NC(=O)[C@H](C)NC1=O)C(=O)N[C@@H]([C@@H](C)O)C(=O)N[C@@H](CC(C)C)C(=O)N[C@@H](CO)C(=O)N[C@@H](CCCCN)C(=O)NCC(=O)N3)NC(=O)[C@H](CC(N)=O)NC(=O)[C@H](CCCCN)NC(=O)[C@H]([C@@H](C)O)NC2=O	2900	126	97.9	128	1150	149	1360	1300	Not Active	87.2							
CC[C@H](C)[C@@H]1NC(=O)[C@@H](NC(=O)CN)CSSC[C@@H]2NC(=O)[C@@H]3CSSC[C@@H](C(=O)N[C@@H](CC(N)=O)C(=O)N[C@H](CCCCN)C(=O)N4C[C@@H](O)C[C@H]4C(=O)N[C@@H](CC(N)=O)C(=O)N[C@@H](CCC(N)=O)C(=O)O)NC(=O)[C@H](Cc4cnc[nH]4)NC(=O)[C@H](Cc4ccccc4)NC(=O)[C@H](CC(N)=O)NC(=O)[C@H](Cc4c[nH]c5ccccc45)NC(=O)CNC(=O)[C@H](CSSC[C@H](NC(=O)[C@H](CCSC)NC(=O)[C@H](CO)NC(=O)CNC(=O)[C@H](C(C)C)NC(=O)[C@@H]4CCCN4C1=O)C(=O)N[C@@H]([C@@H](C)O)C(=O)N[C@@H](CC(C)C)C(=O)N[C@@H](CO)C(=O)N[C@@H](CC(N)=O)C(=O)NCC(=O)N3)NC(=O)[C@H](CC(N)=O)NC(=O)[C@H](CCCCN)NC(=O)[C@H]([C@@H](C)O)NC2=O	6100								Not Active	9.5	172	50.4	170	811	156	148	129
CC[C@H](C)[C@@H]1NC(=O)[C@@H](NC(=O)CN)CSSC[C@@H]2NC(=O)[C@@H]3CSSC[C@@H](C(=O)N[C@@H](CC(N)=O)C(=O)N4C[C@@H](O)C[C@H]4C(=O)N4C[C@@H](O)C[C@H]4C(=O)N[C@@H](CC(N)=O)C(=O)N[C@@H](CCC(N)=O)C(=O)O)NC(=O)[C@H](CCCCN)NC(=O)[C@H](Cc4ccccc4)NC(=O)[C@H](CC(N)=O)NC(=O)[C@H](Cc4c[nH]c5ccccc45)NC(=O)CNC(=O)[C@H](CSSC[C@H](NC(=O)CNC(=O)[C@H](CO)NC(=O)CNC(=O)[C@H]([C@@H](C)O)NC(=O)[C@H](CCCCN)NC1=O)C(=O)N[C@@H]([C@@H](C)O)C(=O)N[C@@H](CC(C)C)C(=O)N[C@@H](CO)C(=O)N[C@@H](CCCCN)C(=O)NCC(=O)N3)NC(=O)[C@H](CC(N)=O)NC(=O)[C@H](CCCCN)NC(=O)[C@H]([C@@H](C)O)NC2=O	4700	126	138	139	150	108	92.8	102	Not Active	97.5							
CC[C@H](C)[C@@H]1NC(=O)[C@@H](NC(=O)CN)CSSC[C@@H]2NC(=O)[C@@H]3CSSC[C@@H](C(=O)N[C@@H](CC(N)=O)C(=O)N4C[C@@H](O)C[C@H]4C(=O)N4C[C@@H](O)C[C@H]4C(=O)N[C@@H](CC(N)=O)C(=O)N[C@@H](CCC(N)=O)C(=O)O)NC(=O)[C@H](Cc4cnc[nH]4)NC(=O)[C@H](Cc4ccccc4)NC(=O)[C@H](CC(N)=O)NC(=O)[C@H](Cc4c[nH]c5ccccc45)NC(=O)CNC(=O)[C@H](CSSC[C@H](NC(=O)[C@H](Cc4ccccc4)NC(=O)[C@H](CO)NC(=O)CNC(=O)[C@H]([C@@H](C)O)NC(=O)[C@H](C)NC1=O)C(=O)N[C@@H]([C@@H](C)O)C(=O)N[C@@H](CC(C)C)C(=O)N[C@@H](CO)C(=O)N[C@@H](CCCCN)C(=O)NCC(=O)N3)NC(=O)[C@H](CC(N)=O)NC(=O)[C@H](CCCCN)NC(=O)[C@H]([C@@H](C)O)NC2=O	400	102	156	9.4	15.4	133	66.9	73	Not Active	7.8							
